Test results: ChEMBL document CHEMBL1147338, “Production of an anti-allergic triterpene bryonolic acid, by plant cell cultures” (J Nat Prod, 1993)
Active and inactive are the calls of the source. The rule behind the calls is not given here.

Assays:
[1] = molecular target: T1, Aldo-keto reductase family 1 member D1 (Rattus norvegicus) (UniProt P31210); assay: Inhibition of rat liver 3-ketosteroid 5-beta-reductase
T1 sequence (whole entry): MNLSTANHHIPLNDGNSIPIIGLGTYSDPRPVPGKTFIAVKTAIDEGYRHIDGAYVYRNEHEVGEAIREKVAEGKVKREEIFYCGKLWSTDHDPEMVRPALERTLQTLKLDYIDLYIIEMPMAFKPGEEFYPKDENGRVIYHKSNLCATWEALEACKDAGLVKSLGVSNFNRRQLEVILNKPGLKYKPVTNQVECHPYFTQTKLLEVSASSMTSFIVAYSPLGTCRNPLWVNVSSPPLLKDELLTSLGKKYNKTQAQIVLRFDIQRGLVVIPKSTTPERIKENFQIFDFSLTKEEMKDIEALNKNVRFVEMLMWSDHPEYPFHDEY

[2] = test system: Mus musculus; assay: Antiallergic activity in ip dosed ddY mouse assessed as inhibition of passive cutaneous anaphylaxis administered 15 mins before egg albumin challenge; type: functional; conditions: read-out: ID50 (the source's name)
Outline: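 Passive cutaneous anaphylaxis: anti-egg-albumin antiserum injected into both ears 48 h before iv egg albumin plus Evans Blue. Intraperitoneal dosing 15 min before antigen; dye leakage per ear measured spectrophotometrically after 30 min. ID50 (mg/kg) given as dose giving 50% inhibition.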

[3] = test system: Mus musculus; assay: Antiallergic activity in po dosed ddY mouse assessed as inhibition of passive cutaneous anaphylaxis administered 30 mins before egg albumin challenge; type: functional; conditions: read-out: ID50 (the source's name)
Outline: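 Passive cutaneous anaphylaxis in mice: ear sensitization with anti-egg-albumin antiserum 48 h before iv egg albumin with Evans Blue; oral dosing 30 min before antigen; ear dye leakage read spectrophotometrically 30 min after challenge.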

[4] = test system: Mus musculus; assay: Antiallergic activity in ddY mouse assessed as inhibition picryl chloride-induced contact dermatitis at 150 mg/kg, po administered 3 hrs after picryl chloride challenge measured after 24 hrs
[5] = test system: Mus musculus; assay: Antiallergic activity in ddY mouse assessed as inhibition picryl chloride-induced contact dermatitis at 75 mg/kg, po administered 3 hrs after picryl chloride challenge measured after 24 hrs
[6] = test system: Mus musculus; assay: Antiallergic activity in ddY mouse assessed as inhibition sheep erythrocytes-induced arthus reaction at 600 mg/kg, po administered 30 mins before induction of arthus reaction; type: functional
Outline: (§1)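 Male ddY mice (4-week-old, 16–18 g) sensitized by iv sheep erythrocytes 19 and 5 days before Arthus reaction, induced by sc sheep erythrocytes into right paw. Oral dosing 30 min before induction; edema scored as right minus left paw thickness, expressed as % inhibition of control.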

[7] = test system: Mus musculus; assay: Antiallergic activity in ddY mouse assessed as inhibition picryl chloride-induced contact dermatitis at 300 mg/kg, po administered 3 hrs after picryl chloride challenge measured after 24 hrs
[8] = test system: Mus musculus; assay: Antiallergic activity in ddY mouse assessed as inhibition sheep erythrocytes-induced arthus reaction at 300 mg/kg, po administered 30 mins before induction of arthus reaction; type: functional; outline: as §1
[9] = test system: Mus musculus; assay: Acute toxicity in ddY mouse at 4 g/kg, po; type: organism-based; conditions: in vivo, 4000 mg/kg
Outline: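 Mice dosed orally at 4 g/kg; lethality recorded as the read-out for acute toxicity.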

[10] = test system: Mus musculus; assay: Antiallergic activity in ddY mouse assessed as inhibition sheep erythrocytes-induced arthus reaction at 30 mg/kg, po administered 30 mins before induction of arthus reaction; type: functional; outline: as §1
[11] = test system: Mus musculus; assay: Antiallergic activity in ddY mouse assessed as inhibition picryl chloride-induced contact dermatitis at 30 mg/kg, po administered 3 hrs after picryl chloride challenge measured after 24 hrs

CC1(C)[C@@H](O)CC[C@]2(C)C3=C(CC[C@@H]12)[C@@]1(C)CC[C@@]2(C)CC[C@@](C)(C(=O)O)C[C@H]2[C@]1(C)CC3 [BRYONOLIC ACID]
Activity [1]: inactive
ED50 [2]: 376 mg/kg

CC1(C)[C@@H](OC(=O)CCC(=O)[O-])CC[C@]2(C)C3=C(CC[C@@H]12)[C@@]1(C)CC[C@@]2(C)CC[C@@](C)(C(=O)[O-])C[C@H]2[C@]1(C)CC3.[K+].[K+]
ED50 [3]: 63.7 mg/kg
inhibition in vivo at 150 mg/kg [4]: 40.7%
inhibition in vivo at 75 mg/kg [5]: 34%
inhibition in vivo at 600 mg/kg [6]: 62.4%
inhibition in vivo at 300 mg/kg [7]: 53%
ED50 [2]: 55.3 mg/kg
inhibition in vivo at 300 mg/kg [8]: 35.3%
Activity [9]: Non-toxic

CC1(C)[C@@H](OC(=O)c2ccccc2C(=O)[O-])CC[C@]2(C)C3=C(CC[C@@H]12)[C@@]1(C)CC[C@@]2(C)CC[C@@](C)(COC(=O)c4ccccc4C(=O)[O-])C[C@H]2[C@]1(C)CC3.[K+].[K+]
ED50 [3]: 92.5 mg/kg
ED50 [2]: 41.4 mg/kg

COc1ccc(/C=C/C(=O)Nc2ccccc2C(=O)O)cc1OC [TRANILAST]
ED50 [2]: 152 mg/kg

CC1(C)[C@@H](O)CC[C@]2(C)[C@H]3C(=O)C=C4[C@@H]5C[C@@](C)(C(=O)O)CC[C@]5(C)CC[C@@]4(C)[C@]3(C)CC[C@@H]12
Activity [1]: Active

CC1(C)[C@@H](O)CC[C@]2(C)C3=C(CC[C@@H]12)[C@@]1(C)CC[C@@]2(C)CC[C@@](C)(CO)C[C@H]2[C@]1(C)CC3
ED50 [2]: 315 mg/kg

CC1(C)[C@@H](OC(=O)CCC(=O)[O-])CC[C@]2(C)C3=C(CC[C@@H]12)[C@@]1(C)CC[C@@]2(C)CC[C@@](C)(COC(=O)CCC(=O)[O-])C[C@H]2[C@]1(C)CC3.[K+].[K+]
ED50 [2]: 52.4 mg/kg

CC1(C)[C@@H](OC(=O)CCC(=O)[O-])CC[C@]2(C)C3=C(CC[C@@H]12)[C@@]1(C)CC[C@@]2(C)CC[C@@](C)(CO)C[C@H]2[C@]1(C)CC3.[K+]
ED50 [2]: 50.3 mg/kg

CC1(C)[C@@H](O)CC[C@]2(C)C3=C(CC[C@@H]12)[C@@]1(C)CC[C@@]2(C)CC[C@@](C)(COC(=O)CCC(=O)[O-])C[C@H]2[C@]1(C)CC3.[K+]
ED50 [2]: > 400 mg/kg

CC1(C)[C@@H](OC(=O)c2ccccc2C(=O)[O-])CC[C@]2(C)C3=C(CC[C@@H]12)[C@@]1(C)CC[C@@]2(C)CC[C@@](C)(C(=O)[O-])C[C@H]2[C@]1(C)CC3.[K+].[K+]
ED50 [3]: 172 mg/kg
ED50 [2]: 34.2 mg/kg

CC1(C)[C@@H](OC(=O)CCC(=O)[O-])CC[C@]2(C)C3=CC[C@@]4(C)[C@@H]5C[C@](C)(C(=O)[O-])CC[C@]5(C)CC[C@]4(C)C3=CC[C@@H]12.[K+].[K+]
ED50 [2]: 92.4 mg/kg

C[C@]12C=CC(=O)C=C1CC[C@@H]1[C@@H]2[C@@H](O)C[C@@]2(C)[C@H]1CC[C@]2(O)C(=O)COC(=O)CCC(=O)O [PREDNISOLONE HEMISUCCINATE]
inhibition in vivo at 30 mg/kg [10]: 37.4%
inhibition in vivo at 30 mg/kg [11]: 41%
